Converted amounts (≈) assume the structure as drawn. The source made the active and inactive calls. No cut-off for these calls is given here.
How the values were obtained:
Enterococcus faecium = assay: Antibacterial activity against vancomycin-resistant Enterococcus faecium ATCC 700221 assessed as zone of inhibition by disc diffusion method; type: functional
Staphylococcus aureus [1] = assay: Antibacterial activity against heterogeneous vancomycin-intermediate resistant Staphylococcus aureus Mu3 ATCC 700698 assessed as zone of inhibition by disc diffusion method; type: functional
Staphylococcus aureus [2] = assay: Bactericidal activity against vancomycin-intermediate resistant Staphylococcus aureus Mu50 ATCC 700699 assessed as bacterial killing incubated for over night; type: functional
In short: (§1)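 For MBC, 5 μL from each well was spotted on agar and incubated overnight; MBC is the lowest concentration with no visible growth. Ratio taken as MBC over MIC.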

Staphylococcus aureus [3] = assay: Antibacterial activity against vancomycin-resistant Staphylococcus aureus HIP11714 assessed as inhibition of bacterial growth incubated for 20 hrs by broth microdilution method; type: functional; settings: HIP11714, 20 h
In short: (§2)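 Broth microdilution: 0.5 McFarland suspension from an overnight culture, diluted 1:100 in cation-adjusted Mueller Hinton broth (CAMHB), given serial dilutions of test agent for 20 h at 37 °C. MIC is the lowest concentration with no visible growth.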

Staphylococcus aureus [4] = assay: Antibacterial activity against methicillin-susceptible Staphylococcus aureus ATCC 25923 assessed as bacterial growth inhibition incubated for 20 hrs by broth dilution method; type: functional; in short: as §2
Staphylococcus aureus [5] = assay: Antibacterial activity against heterogeneous vancomycin-intermediate Staphylococcus aureus Mu3 ATCC 700698 assessed as bacterial growth inhibition measured between 5 to 7 passages by broth dilution method; type: functional
In short: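 Serial passage with hVISA Mu3, VISA and VRSA strains grown at 0.5× MIC of agent (± equimolar vancomycin). […] MIC was read visually at each passage.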

Staphylococcus aureus [6] = assay: Bacteriostatic activity against methicillin-susceptible Staphylococcus aureus ATCC 25923 assessed as reduction in colony forming unit at 1 times of MIC measured up to 4 hrs by time kill assay; type: functional, organism-based; settings: time hrs <=4
In short: (§3)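 Time-kill: a 1:100 dilution of 0.5 McFarland S. aureus […] suspension was exposed to 0, 1 and 4× MIC. At 0, 1, 2 and 4 h, samples were serially diluted in PBS and plated on MHA. CFU were counted after 30 h incubation.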

Staphylococcus aureus [7] = assay: Antibacterial activity against methicillin-susceptible Staphylococcus aureus ATCC 25923 in presence of 10% v/v serum; type: functional
Staphylococcus aureus [8] = assay: Ratio of MBC to MIC against vancomycin-intermediate resistant Staphylococcus aureus Mu50 ATCC 700699; type: functional; in short: as §1
Staphylococcus aureus [9] = assay: Bacteriostatic activity against methicillin-susceptible Staphylococcus aureus ATCC 25923 assessed as reduction in glucose metabolism measured at 0.5 hr interval for 15 hrs by phenol red based microplate reader assay; type: functional, organism-based
In short: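 Glucose acidification: an OD600 1.0 suspension of S. aureus […] in HBSS was mixed with phenol red (70 μM stock) and test agent added from a 2 mM stock. Controls were DMSO vehicle and water. OD560 was read every 0.5 h for 15 h at 37 °C.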

Enterobacter cloacae = assay: Antibacterial activity against Enterobacter cloacae ATCC 23355 assessed as zone of inhibition by disc diffusion method; type: functional
Acinetobacter baumannii [10] = assay: Antibacterial activity against multidrug-resistant Acinetobacter baumannii BAA 1605 assessed as zone of inhibition by disc diffusion method; type: functional
Enterococcus faecalis = assay: Antibacterial activity against vancomycin-susceptible Enterococcus faecalis ATCC 29212 assessed as zone of inhibition by disc diffusion method; type: functional
Staphylococcus aureus [11] = assay: Ration of MBC to MIC against Vancomycin-resistant Staphylococcus aureus HIP11714; type: functional; in short: as §1
Staphylococcus aureus [12] = assay: Antibacterial activity against methicillin-susceptible Staphylococcus aureus ATCC 25923 in presence of glutathione; type: functional
In short: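 Broth microdilution MIC: a 0.5 McFarland suspension from overnight culture was diluted 1:100 in cation-adjusted Mueller Hinton broth supplemented with glutathione 100 μM. It was exposed to serial dilutions for 20 h at 37 °C. MIC was taken as the lowest concentration with no visible growth.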

Staphylococcus aureus [13] = assay: Antibacterial activity against community acquired methicillin-resistant Staphylococcus aureus BAA 1747 assessed as zone of inhibition by disc diffusion method; type: functional
Staphylococcus aureus [14] = assay: Synergistic antibacterial activity against methicillin-resistant Staphylococcus aureus ATCC 43300 in presence of vancomycin by disc diffusion method; type: functional, organism-based
Acinetobacter baumannii [15] = assay: Antibacterial activity against Acinetobacter baumannii ATCC 19606 assessed as zone of inhibition by disc diffusion method; type: functional
Staphylococcus aureus [16] = assay: Bactericidal activity against heterogeneous vancomycin-intermediate Staphylococcus aureus Mu3 ATCC 700698 assessed as bacterial killing incubated for over night; type: functional; in short: as §1
Staphylococcus aureus [17] = assay: Ratio of MBC to MIC against methicillin-resistant Staphylococcus aureus ATCC 43300; type: functional; in short: as §1
HepG2 = assay: Cytotoxicity against human HepG2 cells assessed as reduction in cell viability after 72 hrs by MTT assay; type: cell-based; settings: HepG2, 72 h
In short: (§4)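 MTT viability: MDA-MB-231 and HepG2 cells (kept in DMEM with 10% FBS) were seeded at 5000/well and allowed to adhere overnight. They were exposed to 0.001–100 μM for 72 h, then given MTT 1 mg/mL in PBS pH 7.4 for 2 h. Formazan was dissolved in DMSO and A570 read. IC50 was taken from dose-response curves.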

Staphylococcus aureus [18] = assay: Antibacterial activity against methicillin-susceptible Staphylococcus aureus ATCC 25923 assessed as zone of inhibition by disc diffusion method; type: functional
[19] = test system: Staphylococcus epidermidis; assay: Antibacterial activity against Staphylococcus epidermidis ATCC 14990 assessed as zone of inhibition by disc diffusion method; type: functional
Staphylococcus aureus [20] = assay: Antibacterial activity against vancomycin-resistant Staphylococcus aureus HIP11714 assessed as bacterial growth inhibition by measuring fold increase in MIC between 5 to 7 passages by broth dilution method; type: functional
Escherichia coli = assay: Antibacterial activity against beta-lactam resistant Escherichia coli BAA 2326 assessed as zone of inhibition by disc diffusion method; type: functional
Staphylococcus aureus [21] = assay: Bacteriostatic activity against methicillin-susceptible Staphylococcus aureus ATCC 25923 assessed as reduction in bacterial metabolism at 0.25 to 1 times of MIC incubated for 1 hr by C12-resazurin dye based fluorescence assay; type: functional, organism-based
Staphylococcus aureus [22] = assay: Disruption of membrane potential in Staphylococcus aureus after 15 to 30 mins by DiOC2(3) probe based flow cytometric anlaysis; type: functional, organism-based; settings: time 15-30 min
In short: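 An overnight S. aureus culture was diluted 1:100 in LB, shaken 2 h at 37 °C, then diluted to a final 1:200. Cells were treated with 3–30 μM, DMSO 2% vehicle or CCCP at 37 °C with shaking. At 15 and 30 min, samples were stained 20 min with DiOC2(3). Flow cytometry used ex 488 nm, green 530/30 and red 585/42, reported as red/green ratio (mean ± SEM).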

MDA-MB-231 = assay: Cytotoxicity against human MDA-MB-231 cells assessed as reduction in cell viability after 72 hrs by MTT assay; type: cell-based; settings: MDA-MB-231, 72 h; in short: as §4
Pseudomonas aeruginosa = assay: Antibacterial activity against Pseudomonas aeruginosa ATCC 15422 assessed as zone of inhibition by disc diffusion method; type: functional
Staphylococcus aureus [23] = assay: Bacteriostatic activity against methicillin-susceptible Staphylococcus aureus ATCC 25923 assessed as reduction in colony forming unit at 4 times of MIC measured up to 4 hrs by time kill assay; type: functional, organism-based; in short: as §3
Staphylococcus aureus [24] = assay: Antibacterial activity against methicillin-susceptible Staphylococcus aureus ATCC 25923 assessed as delayed bacterial proliferation at 0.5 times of MIC for 15 hrs; type: functional, organism-based

CCCCCCCCSSc1ccccn1
diameter of the inhibition zone (DIZ) (Enterococcus faecium): 12 mm
diameter of the inhibition zone (DIZ) (Staphylococcus aureus [1]): 37 mm
MBC (Staphylococcus aureus [2]): 25 µM (≈ 6.39 µg/mL)
MIC (Staphylococcus aureus [3]): 6.25 µM (≈ 1.6 µg/mL)
MIC (Staphylococcus aureus [4]): 12.5 µM (≈ 3.19 µg/mL)
MIC (Staphylococcus aureus [5]): > 50 µM
Activity (Staphylococcus aureus [6]): Active
MIC (Staphylococcus aureus [7]): 25 µM
Ratio (Staphylococcus aureus [8]): 8
Activity (Staphylococcus aureus [9]): Active
diameter of the inhibition zone (DIZ) (Enterobacter cloacae): 0 mm
diameter of the inhibition zone (DIZ) (Acinetobacter baumannii [10]): 0 mm
diameter of the inhibition zone (DIZ) (Enterococcus faecalis): 12 mm
Ratio (Staphylococcus aureus [11]): >8
MIC (Staphylococcus aureus [12]): 50 µM
diameter of the inhibition zone (DIZ) (Staphylococcus aureus [13]): 30 mm
Activity (Staphylococcus aureus [14]): Active
diameter of the inhibition zone (DIZ) (Acinetobacter baumannii [15]): 0 mm
MBC (Staphylococcus aureus [16]): > 50 µM
Ratio (Staphylococcus aureus [17]): >8
IC50 (HepG2): ≥ 100 µM
diameter of the inhibition zone (DIZ) (Staphylococcus aureus [18]): 30 mm
diameter of the inhibition zone (DIZ) [19]: 46 mm
fold change (FC) (Staphylococcus aureus [20]): >2
diameter of the inhibition zone (DIZ) (Escherichia coli): 0 mm
Activity (Staphylococcus aureus [21]): Active
Activity (Staphylococcus aureus [22]): Dose-dependent effect
IC50 (MDA-MB-231): 74.9 µM
diameter of the inhibition zone (DIZ) (Pseudomonas aeruginosa): 0 mm
Activity (Staphylococcus aureus [23]): Active
Activity (Staphylococcus aureus [24]): Active

From ChEMBL document CHEMBL4715813, “Allicin-inspired pyridyl disulfides as antimicrobial agents for multidrug-resistant Staphylococcus aureus” (Eur J Med Chem, 2018)
